High-throughput results from PubChem.
Fh CTSL1 inh: blocks F. hepatica cathepsin L1 in PFM18AAP counter-screen; recombinant F. hepatica cathepsin L1, Z-Leu-Arg-MCA fluorescence; inhibition, % at 5.96 µM; hit rate 0.49% among 300,000; AID 1906;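 active = inhibition above the mean of all tested compounds plus 3 SD, set per screening campaign, cut at about 17% in these data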;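 note: 0% = plate median of test compound wells and 100% = 1 µM Z-Phe-Ala-diazomethylketone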
HDAC3 inhib: blocks human histone deacetylase 3. hit rate 0.15% among 320,000. O15379. inhibition, % at 8.3 µM. AID 2718. recombinant HDAC3, fluorogenic peptide/trypsin coupled, fluorescence; in the data active = inhibition above about 26%, passing the limit was not always enough; inconclusive = no clear call, values can overlap the other calls
Target sequence (O15379 whole entry, looked up): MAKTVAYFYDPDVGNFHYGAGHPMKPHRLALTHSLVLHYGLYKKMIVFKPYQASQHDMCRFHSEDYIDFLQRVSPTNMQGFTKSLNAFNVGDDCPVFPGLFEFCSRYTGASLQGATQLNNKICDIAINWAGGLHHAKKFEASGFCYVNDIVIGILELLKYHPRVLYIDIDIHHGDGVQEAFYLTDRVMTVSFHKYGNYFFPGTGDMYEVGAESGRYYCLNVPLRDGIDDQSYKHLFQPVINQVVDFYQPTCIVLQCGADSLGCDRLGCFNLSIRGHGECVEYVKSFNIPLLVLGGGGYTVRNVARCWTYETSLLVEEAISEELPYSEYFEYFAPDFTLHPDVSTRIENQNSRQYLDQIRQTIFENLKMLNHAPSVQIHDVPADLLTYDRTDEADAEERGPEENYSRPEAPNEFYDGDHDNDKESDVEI
AHR activator: activators of human aryl hydrocarbon receptor | activation, % at 5 µM | hit rate 2.5% among 320,000 | AID 2796 | P35869 | AHR-responsive luciferase reporter cells, luminescence; in the data active = activation above about 47%;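 note: 0% = vehicle wells and 100% = reference agonist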
M18AAP inhibitor: blocks P. falciparum M18 aspartyl aminopeptidase; hit rate 1.2% among 290,000; inhibition, % at 7.35 µM; AID 1822; recombinant PfM18AAP, H-Glu-NHMec fluorogenic cleavage;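 active = inhibition above the campaign mean inhibition over all tested compounds plus 3 SD, cut at about 28% in these data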;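 note: 0% = plate median of test compound wells and 100% = 2 mM ZnCl2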
SENP1 inh: SENP1 (human) catalytic domain inhibition. hit rate 0.21% among 360,000. recombinant SENP1 catalytic domain, CyPet-SUMO1-YPet FRET cleavage. inhibition, % at 10 µM. AID 624204;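 active = inhibition at least 30% at 10 µM, raw YFP signal under a set limit, fluorescence ratio 0.5 to 1.5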;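 note: 0% = enzyme with DMSO and 100% = no enzyme wells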
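material = recombinant human SENP1 catalytic domain, His6-tagged | quantity = 20 pM enzyme | reagent = 25 nM SUMO1 FRET substrate | compound dosing = 10 µM single point, 0.5% DMSO | timing = 50 min enzyme reaction, room temperature, light-protected | detection = FRET, CFP and YFP emission | control set = no-enzyme low, enzyme-DMSO high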
GAA850 FXN act: activators of GAA850 frataxin (FXN) promoter; hit rate 0.56% among 360,000; HEK293 lucGAA850 FXN promoter luciferase reporter, 24 h; percent of 10 µM SAHA response; AID 540364; activation, % at 6 µM;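 active = activation above the average of all compounds screened plus 3 SD, cutoff fixed separately per campaign, cut at about 7.5% in these data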;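 note: 0% = DMSO wells and 100% = 10 µM SAHA wells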
Numbers without * were called inactive; ? = inconclusive; · = no result shown. Compounds with a hit are over-represented: about 4.2% of the library has one in this group of screens.

SMILES	Fh CTSL1 inh	HDAC3 inhib	AHR activator	M18AAP inhibitor	SENP1 inh	GAA850 FXN act
CC(C)[C@@H]1Cc2[nH]n(C)c(=O)c2[C@H](c2ccc(Cl)cc2)O1	·	·	·	·	2	·
Cc1cc(CNC(=O)c2cccnc2Cl)c2ccccc2n1	18*	2	4	-3	0	-1
Fc1ccc(NC(=S)Nc2cccc3ccccc23)cc1	-4	?	50*	14	-24	1
COCc1cc(C)nc(SCc2nc3ccccc3c(=O)[nH]2)c1C#N	2	-10	34	-1	-28	3
Nc1ccc(S(=O)(=O)c2ccc(N)nc2)cc1	·	·	·	·	2	0
CCOc1ccccc1-c1nc(C(N)=O)c2[nH]c(=O)n(-c3ccc(F)cc3)c2n1	-6	5	72*	6	-4	2
CCCCN(C)c1c(C)nc2ccc(C(=O)NCc3ccc4c(c3)OCO4)cn12	·	·	·	·	-5	0
CCNc1c(NC(=O)C2CCC(C)CC2)c(=O)oc2ccccc12 (centres undefined)	-1	14	1	1	2	2
COc1ccc(C=C2C(=O)OC(C)(C)OC2=O)cc1OC	5	-1	18	-5	1	1
COc1cccc2c1C(=O)c1c(O)c3c(c(O)c1C2=O)CC(O)(C(C)=O)CC3OC1CC(O)C(O)C(C)O1 (centres undefined)	·	·	·	·	101	-5
COC(=O)CSc1nc(C)cc(C)c1C#N	-5	-2	2	-9	-1	0
COc1ccc(/C=N/Nc2ncnc3sc(C)c(C)c23)cc1	3	6	62*	-3	0	4
O=C(N/N=C/c1cc2c(cc1Br)OCO2)c1cccnc1	0	·	48*	7	1	1
O=C(c1ccccc1)c1cc2ccccc2oc1=O	-4	0	49*	-3	-1	0
O=C(NCc1ccco1)/C(=C/c1ccco1)NC(=O)c1ccco1	19*	3	-2	0	-4	0
COc1cc(-c2c(C#N)c(N)nc3c2c(C)nn3-c2ccc(C)c(C)c2)cc(OC)c1OC	3	8	20	1	-26	3
Nc1nc(N)c(N=Nc2ccccc2)c(=O)[nH]1	·	·	·	·	-11	0
c1ccc(-c2nc(-c3ccccn3)nc(-c3ccccn3)n2)nc1	2	-3	10	0	-1	-1
O=C(Cc1cccc2ccccc12)N/N=C/c1ccc(Sc2nc3ccccc3s2)o1	-1	6	27	6	0	1
O=c1cc(-c2ccc(Cl)cc2)oc(=O)[nH]1	-1	1	-1	-15	0	-1
Fc1c(F)c(F)c(N/N=C/c2c[nH]c3ccccc23)c(F)c1F	4	32*	34	-10	-8	7
O=S(=O)(c1c(F)cccc1F)N(CCc1ccc(F)cc1)C[C@@H](O)COCc1ccccc1	·	·	·	·	1	-1
CS(=O)(=O)N(CC(=O)NCCSCc1ccccc1)c1ccccc1Br	-1	4	-1	-10	1	-1
CN(C)/C=C(\C#N)C(=O)N/N=C(\CC(=O)C(F)(F)F)c1ccco1	-2	4	1	30*	1	0
Nc1[nH]c(C(=O)c2ccccc2)c(-c2ccc(Cl)cc2Cl)c1C(=O)NCCc1c[nH]c2ccccc12	·	·	·	·	-6	·
SMILES	Fh CTSL1 inh	HDAC3 inhib	AHR activator	M18AAP inhibitor	SENP1 inh	GAA850 FXN act
COC(=O)/C(=C/Nc1cccc2ccccc12)[N+](=O)[O-]	2	-1	62*	-1	-2	1
Cc1cc(C(=O)N/N=C/c2cc(Br)ccc2OC(=O)c2ccccc2Cl)n[nH]1	3	-11	65*	7	-23	-2
CS(=O)(=O)c1ccc(C(=O)OCC(=O)NCc2cccs2)cc1[N+](=O)[O-]	·	-5	1	·	1	8.8*
O=C(/C=C/c1ccccc1[N+](=O)[O-])OCC(=O)N1CCN(c2ccccc2)CC1	·	·	·	·	3	1
CCc1ccc(C(=O)Nc2ccc(C)c(NS(C)(=O)=O)c2)cc1	-1	8	65*	7	0	-1
COc1ccc(C(=O)NCC(=O)N2CCN(c3ccc(F)cc3)CC2)cc1	-2	1	-2	0	0	0
O=C1C=C(NCCN2CCOCC2)C(=O)c2cnccc21	100*	2	-16	4	·	·
